pIC50: −log10 of the molar value.
Key:
[1] = Inhibition of seed bug sodium/potassium-ATPase incubated for 20 mins by Spectrophotometric analysis; set-up: species or system Oncopeltus fasciatus
Summary of the method: (§1)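 Enzyme was porcine cerebral cortex Na+/K+-ATPase or dissected Oncopeltus fasciatus neural tissue. Six-point 1/10 series (5 × 10⁻³ to 5 × 10⁻⁸ M, in 20% DMSO/H2O) was diluted 1:5 into Tris-buffered ATP, NaCl, KCl, MgCl2 and enzyme, then held 20 min at 37 °C with shaking. SDS stop; Taussky–Shorr phosphate read at 700 nm. KCl-free background contained 10 mM ouabain. Technical triplicates; ouabain reference; 4-parameter logistic mixed model gave IC50.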

[2] = Inhibition of porcine sodium/potassium-ATPase incubated for 20 mins by Spectrophotometric analysis; set-up: species or system Sus scrofa domesticus; summary of the method: as §1

SMILES | pIC50 [1] | pIC50 [2]
C[C@@H]1C[C@@H](O[C@@H]2O[C@H](CO)[C@@H](O)[C@H](O)[C@H]2O)[C@]2(O)O[C@@H]3C[C@@]4(C)[C@@H](C[C@@H]5O[C@]56[C@@H]4[C@H](O)[C@H](O)[C@]4(C)[C@@H](C5=CC(=O)OC5)CC[C@@]46O)C[C@H]3O[C@@H]2O1 | 2.71 | 5.66
C[C@H]1O[C@@H](O[C@H]2CC[C@@]3(C)[C@@H](CC[C@@H]4[C@@H]3C[C@@H](O)[C@]3(C)[C@@H](C5=CC(=O)OC5)CC[C@]43O)C2)[C@H](O)[C@H](O)[C@@H]1O[C@@H]1O[C@H](CO)[C@@H](O)[C@H](O)[C@H]1O | 3.66 | 5.96
C[C@H]1O[C@@H](O[C@H]2CC[C@@]3(C)[C@H](C2)C[C@@H]2O[C@]24[C@@H]3CC[C@]2(C)[C@@H](C3=CC(=O)OC3)CC[C@]42O)[C@H](O)[C@H](O)[C@@H]1O[C@@H]1O[C@H](CO)[C@@H](O)[C@H](O)[C@H]1O | 3.08 | 5.96
C[C@H]1O[C@@H](O[C@H]2CC[C@@]3(C)[C@H](C2)C[C@@H]2O[C@]24[C@@H]3C[C@@H](O)[C@]2(C)[C@@H](C3=CC(=O)OC3)CC[C@@]24O)[C@H](O)[C@H](O)[C@@H]1O[C@@H]1O[C@H](CO)[C@@H](O)[C@H](O)[C@H]1O | 2.98 | 5.85
C[C@@H]1C[C@@H](O[C@@H]2O[C@H](CO)[C@@H](O)[C@H](O)[C@H]2O)[C@]2(O)O[C@@H]3C[C@@]4(C)[C@@H](C[C@@H]5O[C@]56[C@@H]4[C@H](O)C(=O)[C@]4(C)[C@@H](C5=CC(=O)OC5)CC[C@]64O)C[C@H]3O[C@@H]2O1 | 3.19 | 6.05
C[C@@H]1C[C@@]2(N=CCS2)[C@]2(O)O[C@@H]3C[C@@]4(C)[C@@H](C[C@@H]5O[C@]56[C@@H]4[C@H](O)C(=O)[C@]4(C)[C@@H](C5=CC(=O)OC5)CC[C@]64O)C[C@H]3O[C@@H]2O1 | 3.66 | 6.05
C[C@H]1O[C@@H](O[C@H]2CC[C@@]3(C)[C@H](C2)C[C@@H]2O[C@]24[C@@H]3C[C@@H](O)[C@]2(C)[C@@H](C3=CC(=O)OC3)CC[C@@]24O)[C@H](O)[C@H](O)[C@@H]1O | 2.97 | 5.85
C[C@@H]1O[C@@H](O[C@H]2C[C@@H](O)[C@]3(CO)[C@H]4[C@H](O)C[C@]5(C)[C@@H](C6=CC(=O)OC6)CC[C@]5(O)[C@@H]4CC[C@]3(O)C2)[C@H](O)[C@H](O)[C@H]1O [OUABAIN] | 2.68 | 6.15

From ChEMBL document CHEMBL6120993, “Cardenolides in Asclepias syriaca Seeds: Exploring the Legacy of Tadeus Reichstein” (J Nat Prod, 2025)
